The text below walks through data of ChEMBL document CHEMBL4428057, “Discovery, Synthesis, and Evaluation of 2,4-Diaminoquinazolines as a Novel Class of Pancreatic β-Cell-Protective Agents against Endoplasmic Reticulum (ER) Stress” (J Med Chem, 2016).

Calls of active or inactive are those of the source. No cut-off for these calls is given here.

Test [1] concerns the target T1, Cyclic AMP-dependent transcription factor ATF-6 alpha (Rattus norvegicus) (UniProt G3V909).
T1 sequence (whole entry): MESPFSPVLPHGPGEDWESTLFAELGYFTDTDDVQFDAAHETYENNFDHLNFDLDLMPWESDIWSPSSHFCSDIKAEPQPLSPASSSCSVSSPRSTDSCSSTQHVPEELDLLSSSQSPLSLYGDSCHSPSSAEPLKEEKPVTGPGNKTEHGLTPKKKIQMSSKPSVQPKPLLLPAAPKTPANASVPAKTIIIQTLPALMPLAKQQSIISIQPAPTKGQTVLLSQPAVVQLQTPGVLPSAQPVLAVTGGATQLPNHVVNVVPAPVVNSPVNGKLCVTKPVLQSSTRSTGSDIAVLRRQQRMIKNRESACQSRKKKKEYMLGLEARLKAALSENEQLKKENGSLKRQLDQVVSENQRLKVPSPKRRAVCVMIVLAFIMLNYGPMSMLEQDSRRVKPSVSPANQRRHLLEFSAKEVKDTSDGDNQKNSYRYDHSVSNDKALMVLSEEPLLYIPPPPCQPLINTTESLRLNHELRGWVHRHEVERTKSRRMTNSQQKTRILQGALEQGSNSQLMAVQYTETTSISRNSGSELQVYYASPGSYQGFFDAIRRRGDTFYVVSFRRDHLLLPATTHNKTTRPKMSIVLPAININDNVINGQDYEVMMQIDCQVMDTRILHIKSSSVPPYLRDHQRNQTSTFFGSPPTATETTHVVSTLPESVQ
The experiment in a line: Inhibition of ATF6 in rat INS-1 cells assessed as suppression of tunicamycin induced Bip mRNA levels at 20 uM after 4 to 24 hrs by qRT-PCR method. Type of test: cell-based. The essentials: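 INS-1 cells seeded at 4×10^5/well in 6-well plates, given Tm 0.1 µg/mL ± compound 20 µM or DMSO for the indicated times. Bip or GRP94 mRNA measured by qRT-PCR, expressed as fold-increase over untreated control. Means of 3 replicate wells, representative of 3 independent experiments.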
On the technique in general: Real-time PCR tracks product formation cycle by cycle.

For test [2], the system named is Pancreatic beta cell. As to the kind of experiment: Suppression of tunicamycin impaired glucose-stimulated insulin secretion in human Beta cells at 10 to 20 uM preincubated for 48 hrs followed by glucose addition for 1 hr by ELISA. Type of test: functional, cell-based. The essentials: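 Human islets (50 of equal size) in 96-well plates given Tm 1 µg/mL plus compound for 48 h, preincubated 1 h in KRBH (pH 7.4) with 2.5 mM glucose, then stimulated 1 h with 2.5 or 20 mM glucose. Secreted insulin by human insulin ELISA, normalized to total protein by Bradford.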
For orientation: In an ELISA, binding on a coated surface is turned into a signal by an enzyme label.

Test [3] concerns the target T2, Eukaryotic translation initiation factor 2-alpha kinase 3 (Rattus norvegicus) (UniProt Q9Z1Z1).
T2 sequence (whole entry): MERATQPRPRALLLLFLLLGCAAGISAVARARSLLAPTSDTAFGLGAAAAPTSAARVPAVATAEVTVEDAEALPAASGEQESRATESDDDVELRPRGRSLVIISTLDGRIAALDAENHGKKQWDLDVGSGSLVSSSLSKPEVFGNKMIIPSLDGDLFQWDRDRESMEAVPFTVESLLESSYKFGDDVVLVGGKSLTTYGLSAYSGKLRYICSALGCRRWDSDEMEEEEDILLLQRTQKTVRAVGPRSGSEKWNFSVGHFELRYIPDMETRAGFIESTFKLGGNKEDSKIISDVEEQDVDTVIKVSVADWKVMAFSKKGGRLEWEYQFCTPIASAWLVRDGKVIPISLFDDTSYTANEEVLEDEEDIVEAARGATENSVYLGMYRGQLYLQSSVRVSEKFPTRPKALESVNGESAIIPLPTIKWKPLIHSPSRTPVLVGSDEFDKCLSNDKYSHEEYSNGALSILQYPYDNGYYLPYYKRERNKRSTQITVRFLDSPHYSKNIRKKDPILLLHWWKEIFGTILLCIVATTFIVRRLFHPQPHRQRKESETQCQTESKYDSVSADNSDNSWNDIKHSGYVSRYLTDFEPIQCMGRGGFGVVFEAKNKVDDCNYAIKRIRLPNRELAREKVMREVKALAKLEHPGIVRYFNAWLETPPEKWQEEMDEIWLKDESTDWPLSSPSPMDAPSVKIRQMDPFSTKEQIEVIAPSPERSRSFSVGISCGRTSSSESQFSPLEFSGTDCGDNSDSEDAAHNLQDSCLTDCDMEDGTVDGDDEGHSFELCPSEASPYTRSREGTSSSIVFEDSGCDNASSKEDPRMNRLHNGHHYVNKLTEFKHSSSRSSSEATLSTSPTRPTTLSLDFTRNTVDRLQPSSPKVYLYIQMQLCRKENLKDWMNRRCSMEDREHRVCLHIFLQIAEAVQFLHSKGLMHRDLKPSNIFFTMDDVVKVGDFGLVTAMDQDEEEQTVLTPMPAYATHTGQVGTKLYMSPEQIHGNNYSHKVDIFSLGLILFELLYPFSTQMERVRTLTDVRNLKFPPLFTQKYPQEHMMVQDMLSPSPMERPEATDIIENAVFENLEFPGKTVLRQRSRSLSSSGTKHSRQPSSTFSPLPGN
As to the kind of experiment: Inhibition of PERK pathway in rat INS-1 cells assessed as reduction in tunicamycin induced CHOP protein levels at 20 uM after 2 to 24 hrs by Western blot analysis. Format: cell-based. The essentials: (§1)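 Western blots of INS-1 cells (8×10^5/60-mm dish) treated with Tm 0.1 µg/mL ± compound 20 µM or DMSO for the indicated times. Lysates with EDTA and phosphatase inhibitors; 20 µg protein on 7% SDS-PAGE, PVDF. Primary antibodies at 1:1000 against ATF4, CHOP, cleaved caspase 3 or PARP; α-tubulin loading control; HRP secondaries. Representative of 3 experiments.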

The test system of test [4] is INS1. The experiment in a line: Reversal of tunicamycin induced caspase-3 cleavage in rat INS-1 cells at 20 uM after 2 to 24 hrs by Western blot analysis. Format: functional, cell-based. The essentials:
as §1
On the technique in general: In western blotting, separated proteins are transferred to a membrane and probed.

Test [5] relates to INS1. The experiment in a line: Reversal of tunicamycin-induced suppression of PDX1 mRNA levels in rat INS-1 cells at 20 uM after 24 hrs by qRT-PCR method. Type of test: functional, cell-based. A digest of the protocol: (§2)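 INS-1 cells (4×10^5/well, 6-well plates) given Tm 0.1 µg/mL ± compound 20 µM or DMSO for 24 h. INS1, INS2, PDX1 and MafA mRNA measured by qRT-PCR with rat primers. Means of 3 replicate wells, representative of 3 independent experiments; SD.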

Test [6] relates to INS1. The experiment in a line: Reversal of tunicamycin suppressed INS2 mRNA levels in rat INS-1 cells at 20 uM after 24 hrs by qRT-PCR method. Type of test: functional, cell-based. The essentials:
as §2

In test [7] the test system is Pancreatic beta cell. The experiment in a line: Decrease in tunicamycin induced apoptosis in human Beta cells assessed as […] insulin cells level at 10 uM after 48 hrs by TUNEL staining based confocal microscopy (reference value: 15%). Type of test: functional. Set-up: scale not given: the % may be the effect or the level left.
Test [8] deals with Beta-TC6. As to the kind of experiment: Protection against tunicamycin induced endoplasmic reticulum stress in mouse BetaTC6 cells assessed as increase in cell viability after 72 hrs by MTT assay. Type of test: functional, cell-based. A digest of the protocol: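 βTC6 cells (DMEM, 15% FBS) seeded at 3×10^3/well in 384-well plates with Tm 0.25 µg/mL ± compound or DMSO for 72 h. Viability by CellTiter-Glo (ATP luminescence) or MTT: 3 h with reagent at 37 °C, then 4 h with crystal-dissolving solution, absorbance at 570 nm. 3 replicate wells, 3 experiments.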

For `COc1ccc(CNc2nc(N3CCCCC3CO)nc3ccccc23)cc1` (racemic), the inhibition entry in test [1] and in test [3] was “Active” in each case. Also, the result in test [2], in test [4], in test [5] and in test [6] was Active. Besides, the values for the Activity in test [7] and in test [8] were 3.5% and “Dose-dependent effect”, respectively.
